# Experiments:
# [1] = system: UACC-257; assay: Cytotoxicity against human UACC257 cells assessed as cellular growth at 10 uM; assay type: functional
# [2] = system: RXF 393; assay: Cytotoxicity against human RXF393 cells assessed as cellular growth at 10 uM; assay type: functional
# Method in brief: (§1)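 Single-dose screen run by the NCI across its 60-human-tumour-cell-line panel; growth recorded for each cell line.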
# [3] = system: MCF7; assay: Cytotoxicity against human MCF7 cells assessed as cellular growth at 10 uM; assay type: functional; method in brief: as §1
# [4] = system: K562; assay: Anticancer activity against human K562 cells; assay type: functional
# Method in brief: (§2)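 NCI 60-human-tumour-cell-line panel. Selected analogues were first run at one dose, then some were carried into multi-dose testing. GI50 (50% growth inhibition), TGI (total growth inhibition) and LC50 (50% cell kill) were read as values interpolated where the dose–response curves cross these levels.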
# [5] = system: PC-3; assay: Cytotoxicity against human PC3 cells after 48 hrs by SRB assay; assay type: functional, cell-based; conditions: PC-3, 48 h
# Method in brief: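 PC-3 cells grown in RPMI1640 with 10% FBS at 37 °C, 5% CO₂. Seeded in medium with 5% FBS; after 24 h, one plate fixed with 10% TCA as T₀. Compound or 0.1% DMSO vehicle added for 48 h, then TCA fixation and 0.4% SRB in 1% acetic acid. Dye solubilized in 10 mM Trizma base, absorbance read at 515 nm. IC50 is the concentration giving 50% reduction of the protein gain in controls.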
# [6] = system: RPMI-8226; assay: Anticancer activity against human RPMI8226 cells; assay type: functional; method in brief: as §2
# [7] = system: EKVX; assay: Anticancer activity against human EKVX cells; assay type: functional; method in brief: as §2
# [8] = system: HOP-62; assay: Anticancer activity against human HOP62 cells; assay type: functional; method in brief: as §2
# [9] = system: HOP-92; assay: Anticancer activity against human HOP92 cells; assay type: functional; method in brief: as §2
# [10] = system: NCI-H23; assay: Anticancer activity against human NCI-H23 cells; assay type: functional; method in brief: as §2
# [11] = system: NCI-H322M; assay: Anticancer activity against human NCI-H322M cells; assay type: functional; method in brief: as §2
# [12] = system: NCI-H522; assay: Anticancer activity against human NCI-H522 cells; assay type: functional; method in brief: as §2
# [13] = system: COLO 205; assay: Anticancer activity against human COLO205 cells; assay type: functional; method in brief: as §2
# [14] = system: HCT-116; assay: Anticancer activity against human HCT116 cells; assay type: functional; method in brief: as §2
# [15] = system: HCT-15; assay: Anticancer activity against human HCT15 cells; assay type: functional; method in brief: as §2
# [16] = system: KM12; assay: Anticancer activity against human KM12 cells; assay type: functional; method in brief: as §2
# [17] = system: SW-620; assay: Anticancer activity against human SW620 cells; assay type: functional
# [18] = system: SF-268; assay: Anticancer activity against human SF268 cells; assay type: functional; method in brief: as §2
# [19] = system: SNB-19; assay: Anticancer activity against human SNB19 cells; assay type: functional; conditions: read-out: LC50 (the source's name)
# Method in brief: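 Tested by the NCI in its 60-human-tumour-cell-line panel. Dose-response curves were run, and GI₅₀ (50% growth inhibition), TGI (total growth inhibition) and LC₅₀ (50% cell killing) were read as interpolated concentrations where the curves cross those levels.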
# [20] = system: SNB-75; assay: Anticancer activity against human SNB75 cells; assay type: functional; method in brief: as §2
# [21] = system: U-251; assay: Anticancer activity against human U251 cells; assay type: functional
# [22] = system: LOX IMVI; assay: Anticancer activity against human LOXIMVI cells; assay type: functional; method in brief: as §2
# [23] = system: M14; assay: Anticancer activity against human M14 cells; assay type: functional; method in brief: as §2
# [24] = system: SK-MEL-28; assay: Anticancer activity against human SK-MEL-28 cells; assay type: functional; method in brief: as §2
# [25] = system: UACC-62; assay: Anticancer activity against human UACC62 cells; assay type: functional
# [26] = system: IGROV-1; assay: Anticancer activity against human IGROV1 cells; assay type: functional; method in brief: as §2
# [27] = system: OVCAR-4; assay: Anticancer activity against human OVCAR4 cells; assay type: functional; method in brief: as §2
# [28] = system: OVCAR-5; assay: Anticancer activity against human OVCAR5 cells; assay type: functional; method in brief: as §2
# [29] = system: SN12C; assay: Anticancer activity against human SN12C cells; assay type: functional; method in brief: as §2
# [30] = system: TK-10; assay: Anticancer activity against human TK10 cells; assay type: functional
# [31] = system: CAKI-1; assay: Anticancer activity against human Caki1 cells; assay type: functional; method in brief: as §2
# [32] = system: DU-145; assay: Anticancer activity against human DU145 cells; assay type: functional; method in brief: as §2
# [33] = system: MDA-MB-231; assay: Anticancer activity against human MDA-MB-231 cells; assay type: functional; method in brief: as §2
# [34] = system: BT-549; assay: Anticancer activity against human BT549 cells; assay type: functional; method in brief: as §2
# [35] = system: SR; assay: Cytotoxicity against human SR cells assessed as cellular growth at 10 uM; assay type: functional
# [36] = system: K562; assay: Cytotoxicity against human K562 cells assessed as cellular growth at 10 uM; assay type: functional; method in brief: as §1
# [37] = system: HT-29; assay: Cytotoxicity against human HT-29 cells assessed as cellular growth at 10 uM; assay type: functional; method in brief: as §1
# [38] = system: KM12; assay: Cytotoxicity against human KM12 cells assessed as cellular growth at 10 uM; assay type: functional; method in brief: as §1
# [39] = system: SW-620; assay: Cytotoxicity against human SW620 cells assessed as cellular growth at 10 uM; assay type: functional
# [40] = system: LOX IMVI; assay: Cytotoxicity against human LOXIMVI cells assessed as cellular growth at 10 uM; assay type: functional; method in brief: as §1
# [41] = system: MDA-MB-435; assay: Cytotoxicity against human MDA-MB-435 cells assessed as cellular growth at 10 uM; assay type: functional; method in brief: as §1
# [42] = target: Telomerase reverse transcriptase (Homo sapiens) (UniProt O14746); assay: Residual activity of human TERT in H1299 cells at 1 uM after 24 hrs by SEAP reporter gene assay
# [43] = target: Telomerase reverse transcriptase (Homo sapiens) (UniProt O14746); assay: Residual activity of human TERT in H1299 cells at 10 uM after 24 hrs by SEAP reporter gene assay
# [44] = read-out: LC50 (the source's name)
# Telomerase reverse transcriptase (Homo sapiens), sequence (O14746 whole entry): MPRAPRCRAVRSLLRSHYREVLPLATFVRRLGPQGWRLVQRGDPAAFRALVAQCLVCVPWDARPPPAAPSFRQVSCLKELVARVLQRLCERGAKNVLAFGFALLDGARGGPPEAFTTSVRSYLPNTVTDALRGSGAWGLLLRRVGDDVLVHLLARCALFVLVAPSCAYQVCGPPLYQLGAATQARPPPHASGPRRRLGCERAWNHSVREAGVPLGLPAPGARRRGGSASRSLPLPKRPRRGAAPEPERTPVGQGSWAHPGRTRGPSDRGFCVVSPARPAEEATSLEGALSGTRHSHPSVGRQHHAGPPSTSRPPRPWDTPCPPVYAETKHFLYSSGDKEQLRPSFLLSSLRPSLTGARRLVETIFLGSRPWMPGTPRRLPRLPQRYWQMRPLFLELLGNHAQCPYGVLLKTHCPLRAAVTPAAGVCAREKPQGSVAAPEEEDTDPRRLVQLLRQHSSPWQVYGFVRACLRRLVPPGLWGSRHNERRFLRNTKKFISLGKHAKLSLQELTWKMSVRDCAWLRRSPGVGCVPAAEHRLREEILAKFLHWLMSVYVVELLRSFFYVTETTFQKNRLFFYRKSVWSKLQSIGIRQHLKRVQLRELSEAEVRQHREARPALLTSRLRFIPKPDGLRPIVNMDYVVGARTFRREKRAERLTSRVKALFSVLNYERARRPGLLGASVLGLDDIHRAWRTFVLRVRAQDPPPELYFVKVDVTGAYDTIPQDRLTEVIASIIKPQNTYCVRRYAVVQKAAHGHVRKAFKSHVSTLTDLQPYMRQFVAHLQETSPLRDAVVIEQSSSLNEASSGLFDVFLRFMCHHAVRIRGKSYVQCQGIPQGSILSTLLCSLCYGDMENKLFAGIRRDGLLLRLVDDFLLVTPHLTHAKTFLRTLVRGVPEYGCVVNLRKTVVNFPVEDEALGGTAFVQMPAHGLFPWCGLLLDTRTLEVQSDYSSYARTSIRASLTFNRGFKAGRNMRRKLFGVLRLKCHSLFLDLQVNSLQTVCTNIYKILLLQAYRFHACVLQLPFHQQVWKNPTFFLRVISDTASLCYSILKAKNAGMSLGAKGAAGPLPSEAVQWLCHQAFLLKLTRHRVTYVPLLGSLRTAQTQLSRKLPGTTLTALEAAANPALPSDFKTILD
compound,measurement,setting,value
Cc1ccc(C(=O)Nc2c(NC(=O)CN3CCN(C)CC3)ccc3c2C(=O)c2ccccc2C3=O)cc1,Activity,[1],-50.95%
same,Activity,[2],68.84%
same,Activity,[3],31.79%
same,GI50,[4],2.09 µM
same,IC50,[5],3.46 µM
same,GI50,[6],3.25 µM
same,LC50 (50% cell kill),[6],> 100 µM
same,TGI,[6],> 100 µM
same,TGI,[7],> 100 µM
same,CC50,[7]; [44],> 100 µM
same,GI50,[8],> 100 µM
same,LC50 (50% cell kill),[8],> 100 µM
same,TGI,[8],> 100 µM
same,GI50,[9],0.87 µM
same,LC50 (concentration giving 50% cell kill),[9],> 100 µM
same,TGI,[9],9.19 µM
same,GI50,[10],> 100 µM
same,LC50 (50% cell kill),[10],> 100 µM
same,TGI,[10],> 100 µM
same,GI50,[11],> 100 µM
same,LC50 (50% cell kill),[11],> 100 µM
same,TGI,[11],> 100 µM
same,TGI,[12],> 100 µM
same,CC50,[12]; [44],> 100 µM
same,GI50,[13],2.22 µM
same,LC50,[13],> 100 µM
same,TGI,[13],4.08 µM
same,GI50,[14],3.08 µM
same,TGI,[14],> 100 µM
same,CC50,[14]; [44],> 100 µM
same,GI50,[15],3.36 µM
same,LC50,[15],> 100 µM
same,TGI,[15],> 100 µM
same,LC50,[16],> 100 µM
same,TGI,[16],> 100 µM
same,TGI,[17],> 100 µM
same,CC50,[17]; [44],> 100 µM
same,TGI,[18],> 100 µM
same,CC50,[18]; [44],> 100 µM
same,CC50,[19],> 100 µM
same,GI50,[20],> 100 µM
same,TGI,[20],> 100 µM
same,CC50,[20]; [44],> 100 µM
same,GI50,[21],3.64 µM
same,TGI,[21],> 100 µM
same,CC50,[21]; [44],> 100 µM
same,TGI,[22],> 100 µM
same,CC50,[22]; [44],> 100 µM
same,GI50,[23],2.22 µM
same,TGI,[23],4.65 µM
same,GI50,[24],1.87 µM
same,GI50,[25],2.52 µM
same,CC50,[25]; [44],> 100 µM
same,GI50,[26],> 100 µM
same,TGI,[26],> 100 µM
same,CC50,[26]; [44],> 100 µM
same,TGI,[27],> 100 µM
same,CC50,[27]; [44],> 100 µM
same,GI50,[28],> 100 µM
same,TGI,[28],> 100 µM
same,CC50,[28]; [44],> 100 µM
same,TGI,[29],> 100 µM
same,CC50,[29]; [44],> 100 µM
same,GI50,[30],> 100 µM
same,TGI,[30],> 100 µM
same,CC50,[30]; [44],> 100 µM
same,TGI,[31],> 100 µM
same,CC50,[31]; [44],> 100 µM
same,GI50,[32],> 100 µM
same,TGI,[32],> 100 µM
same,CC50,[32]; [44],> 100 µM
same,GI50,[33],3.3 µM
same,TGI,[33],> 100 µM
same,CC50,[33]; [44],> 100 µM
same,GI50,[34],> 100 µM
same,TGI,[34],> 100 µM
same,CC50,[34]; [44],> 100 µM
same,Activity,[35],-43.7%
same,Activity,[36],-4.52%
same,Activity,[37],3.69%
same,Activity,[38],44.05%
same,Activity,[39],39.17%
same,Activity,[40],1.24%
same,Activity,[41],11.15%
same,residual activity,[42],78%
same,residual activity,[43],29%
Cc1ccc(C(=O)Nc2ccc3c(c2NC(=O)c2ccc(C)cc2)C(=O)c2ccccc2C3=O)cc1,Activity,[1],98.46%
same,Activity,[2],88.25%
same,Activity,[3],71.71%
same,IC50,[5],3.16 µM
same,Activity,[35],87.69%
same,Activity,[36],107.54%
same,Activity,[37],99.39%
same,Activity,[38],94.21%
same,Activity,[39],93.79%
same,Activity,[40],84.41%
same,residual activity,[42],108%
same,residual activity,[43],97%

# Source: ChEMBL document CHEMBL1926565, “Synthesis, antiproliferative activities and telomerase inhibition evaluation of novel asymmetrical 1,2-disubstituted amidoanthraquinone derivatives” (Eur J Med Chem, 2012)
